Results from ChEMBL document CHEMBL1145228, “Anti-coxsackievirus B3 activity of 2-amino-3-nitropyrazolo[1,5-a]pyrimidines and their analogs” (Bioorg Med Chem Lett, 2005).
Values after ≈ are worked out from the molar mass of the structure shown.

Key:
K562 = experiment: Growth inhibitory concentration against human chronic myeloid leukemic cells; type: functional
Outline: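 K-562 suspension cells (1 × 10^4) exposed to 10 twofold dilutions for 72h at 37°C, 5% CO2; proliferation counted with an electronic cell analyzer (CASY); GI50 reported.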

[1] = Therapeutic index (ratio of CC50 and IC50) was determined; NA denotes ''Not active''; type: cell-based; conditions: human, hela
Outline: (§1)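 TI computed by dividing mean HeLa CC50 (72h crystal violet cytotoxicity) by mean IC50 from the CVB3 CPE inhibition assay in HeLa cells.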

L929 = experiment: Growth inhibitory concentration against mouse fibroblast cells; type: functional
Outline: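 L-929 fibroblasts (1 × 10^4) added to 10 twofold dilutions and incubated 72h at 37°C, 5% CO2; growth measured by optical density after methylene blue staining; GI50 reported.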

HeLa = experiment: Inhibitory concentration against Coxsackievirus B3 in HeLa cells; type: functional, cell-based; conditions: Homo sapiens
[2] = Cytotoxic concentration against human cervix carcinoma cells
Outline: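 Confluent HeLa monolayers exposed 72h (37°C, 5% CO2) to twofold serial dilutions in duplicate; cells fixed and stained with crystal violet–formalin, read spectrophotometrically; CC50 = 50% cytotoxic concentration.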

[3] = Therapeutic index (ratio of CC50 and IC50) was determined; type: cell-based; conditions: human, HeLa cells; read-out: TI; outline: as §1
[4] = Partition coefficient (logP); type: physicochemical; conditions: octanol/water

Row | Structure (SMILES) | GI50 (K562) [µg/mL] | IC50 (HeLa) [µg/mL] | logP [4] | TI [1] | GI50 (L929) [µg/mL] | CC50 [2] [µg/mL] | selectivity ratio [3]
1 | NC(=S)NNCc1cc(O)n2nc(N)c([N+](=O)[O-])c2n1 | > 50 | > 50 | – | Not Active | > 50 | > 50 | –
2 | NC(=NCc1cc(O)n2nc(N)c([N+](=O)[O-])c2n1)SCc1ccccc1 | > 50 | > 50 | – | Not Active | > 50 | > 50 | –
3 | CCN(CC)C(=O)N1CCN(Cc2cc(O)n3nc(N)c([N+](=O)[O-])c3n2)CC1 | > 50 | > 50 | – | Not Active | > 50 | > 50 | –
4 | Nc1nn2c(O)cc(-c3ccccc3F)nc2c1[N+](=O)[O-] | > 50 | 20.3 (≈ 70.4 µM) | 2.34 | – | > 50 | 66.5 (≈ 230 µM) | 3.2
5 | Nc1nn2c(O)cc(CNNCCO)nc2c1[N+](=O)[O-] | > 50 | > 50 | – | Not Active | > 50 | > 50 | –
6 | Nc1nn2c(O)cc(-c3ccc(F)cc3)nc2c1[N+](=O)[O-] | > 50 | 50.3 (≈ 174 µM) | 2.34 | – | > 50 | > 100 | > 2
7 | Nc1nn2c(O)cc(-c3cc([N+](=O)[O-])c(Cl)cc3Cl)nc2c1[N+](=O)[O-] | > 50 | 3.94 (≈ 10.2 µM) | 2.77 | – | > 50 | > 100 | > 25.6
8 | Nc1nn2c(O)cc(-c3ccccc3)nc2c1[N+](=O)[O-] | > 50 | 29.6 (≈ 109 µM) | 2.54 | – | > 50 | > 100 | > 3.4
9 | Nc1nn2c(O)cc(CNNc3ccc(S(=O)(=O)O)cc3)nc2c1[N+](=O)[O-] | > 50 | > 50 | – | Not Active | > 50 | > 50 | –

The next lines start with results.

Row | GI50 (K562) [µg/mL] | IC50 (HeLa) [µg/mL] | logP [4] | Structure (SMILES) | TI [1] | GI50 (L929) [µg/mL] | CC50 [2] [µg/mL] | selectivity ratio [3]
10 | > 50 | > 50 | – | CCSC(N)NCc1cc(O)n2nc(N)c([N+](=O)[O-])c2n1 (centres undefined) | Not Active | > 50 | > 50 | –
11 | > 50 | > 50 | – | Nc1nn2c(O)cc(CCl)nc2c1[N+](=O)[O-] | Not Active | > 50 | > 50 | –
12 | > 50 | > 50 | – | Nc1nn2c(O)cc(CN3CCN(CCO)CC3)nc2c1[N+](=O)[O-] | Not Active | > 50 | > 50 | –
13 | > 50 | > 50 | – | Nc1nn2c(O)cc(CNCCO)nc2c1[N+](=O)[O-] | Not Active | > 50 | > 50 | –
14 | 5.1 (≈ 14.8 µM) | 17.5 (≈ 50.8 µM) | 2.46 | COc1ccc(NNCc2cc(O)n3nc(N)c([N+](=O)[O-])c3n2)cc1 | – | > 50 | 66.3 (≈ 192 µM) | 3.8
15 | 9 (≈ 19.6 µM) | > 50 | 3.73 | Nc1nn2c(O)cc(CN3CCN(C(c4ccccc4)c4ccccc4)CC3)nc2c1[N+](=O)[O-] | Not Active | 19.9 (≈ 43.3 µM) | 14.8 (≈ 32.2 µM) | –
16 | 33.1 (≈ 92.9 µM) | > 50 | 3.06 | CCN(CC)C(=S)SCc1cc(O)n2nc(N)c([N+](=O)[O-])c2n1 | Not Active | > 50 | > 50 | –
17 | 19.7 (≈ 59.1 µM) | 5.81 (≈ 17.4 µM) | 2.65 | Nc1nn2c(O)cc(CNNc3ccc(F)cc3)nc2c1[N+](=O)[O-] | – | 41.4 (≈ 124 µM) | > 100 | > 17.2
18 | 26.5 (≈ 111 µM) | 66.5 (≈ 278 µM) | 0.42 | NNCc1cc(O)n2nc(N)c([N+](=O)[O-])c2n1 | Not Active | 35.2 (≈ 147 µM) | 42.6 (≈ 178 µM) | –
